Publication PMC10610910 (Science Advances, 2023)

How the values were obtained:
HSF2BP [1] = molecular target: T1, HSF2BP (Homo sapiens, UniProt O75031); experiment: Mass photometry; type: physicochemical; settings: 25-100 nM
T1 sequence (O75031 1-334): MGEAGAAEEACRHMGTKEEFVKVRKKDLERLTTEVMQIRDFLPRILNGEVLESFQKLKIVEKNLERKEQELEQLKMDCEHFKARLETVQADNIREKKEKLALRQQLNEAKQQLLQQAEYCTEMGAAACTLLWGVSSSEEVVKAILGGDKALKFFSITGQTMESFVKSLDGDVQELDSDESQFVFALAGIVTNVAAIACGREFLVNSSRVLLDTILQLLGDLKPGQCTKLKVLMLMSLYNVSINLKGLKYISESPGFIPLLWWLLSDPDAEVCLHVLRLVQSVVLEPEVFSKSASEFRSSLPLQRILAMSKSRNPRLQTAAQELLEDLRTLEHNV

DNA = settings: ref [23]; cited from earlier work
endogenous Xenopus BRCA2 = settings: Xenopus egg extract; ref [24]; cited from earlier work
HeLa cells = type: cell-based, human; settings: HeLa stably producing the protein; MMC, cisplatin, talazoparib
Outline: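 HeLa cells in DMEM with 10% fetal calf serum were stably co-transfected (PiggyBac) with GFP-HSF2BP and/or Flag-BRME1 variants, then selected with puromycin (1.5 μg/ml) and G418 (800 μg/ml) for 8 days; mixed populations were used. Seeded 100–1000 cells/well in technical duplicates, drugs added next day: MMC 2 h, cisplatin or talazoparib overnight. Coomassie-stained colonies counted on day 10.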

SEC-SAXS of free HSF2BP = type: physicochemical
Outline: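 Free HSF2BP was loaded at 6 mg/ml onto a BIOSEC 3 column in 25 mM tris-HCl pH 7.5, 250 mM NaCl, 5 mM β-mercaptoethanol, with synchrotron scattering recorded every second during elution. Curves across the elution peak were summed. P(r) was derived so that its Fourier transform fits the SAXS curve.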

[2] = system: interstrand crosslink repair (pICL) in Xenopus egg extract; settings: Xenopus and human HSF2BP, ref [24]; cited from earlier work
[3] = SEC-MALS molecular mass / oligomeric state; type: physicochemical; settings: 25 mM tris-HCl pH 7.5, 250 mM NaCl, 5 mM β-mercaptoethanol, n = 2
HSF2BP [4] = molecular target: T1, HSF2BP; experiment: Scanning force microscopy; type: physicochemical; settings: SFM on mica, in air; HSF2BP at 12 nM
Outline: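 HSF2BP was diluted 10,000-fold to 12 nM in 25 mM tris-HCl pH 7.5, 250 mM NaCl, 5 mM β-mercaptoethanol. It was deposited for 30 s on freshly cleaved mica, rinsed with water, dried under filtered air, and imaged in air by SFM. Particle volume distributions were obtained by kernel density analysis.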

B1: HSF2BP: human HSF2BP, full-length wild type; GFP-HSF2BP in HeLa cells (protein)
chain: MGEAGAAEEACRHMGTKEEFVKVRKKDLERLTTEVMQIRDFLPRILNGEVLESFQKLKIVEKNLERKEQELEQLKMDCEHFKARLETVQADNIREKKEKLALRQQLNEAKQQLLQQAEYCTEMGAAACTLLWGVSSSEEVVKAILGGDKALKFFSITGQTMESFVKSLDGDVQELDSDESQFVFALAGIVTNVAAIACGREFLVNSSRVLLDTILQLLGDLKPGQCTKLKVLMLMSLYNVSINLKGLKYISESPGFIPLLWWLLSDPDAEVCLHVLRLVQSVVLEPEVFSKSASEFRSSLPLQRILAMSKSRNPRLQTAAQELLEDLRTLEHNV
modifications: left off: His6, end not stated, cleaved
effect on / state of HSF2BP oligomers, in words (HSF2BP [1]): at 25 nM, it is a mix of dimers and tetramers | affinity for DNA, in words (DNA): no detectable affinity for DNA | effect on BRCA2, in words (endogenous Xenopus BRCA2): leads to DNA crosslink-dependent proteasomal degradation of BRCA2 | effect on cell resistance to DNA damage, in words (HeLa cells): sensitized cells to DNA damage | maximal distance (SEC-SAXS of free HSF2BP; P(r)): 250 Å | molar mass (I(0)) (SEC-SAXS of free HSF2BP; protein ~50 to 60 μM, pH 7.5, 293.15 K): 156 ± 21 kDa | effect on crosslink repair, in words [2]: inhibit replication-dependent restoration of the genetic information at the crosslink | apparent molar mass [3]: 136 ± 7 kDa | particle volume, larger peak (HSF2BP [4]): ~190 nm^3 | particle volume, smaller peak (HSF2BP [4]): around 95 nm^3
